Measurements from ChEMBL document CHEMBL2331221, “Potent elastase inhibitors from cyanobacteria: structural basis and mechanisms mediating cytoprotective and anti-inflammatory effects in bronchial epithelial cells” (J Med Chem, 2013).
The source made the active and inactive calls. No cut-off for these calls is given here.

Tests used:
[1] = molecular target: Disintegrin and metalloproteinase domain-containing protein 17 (Homo sapiens) (UniProt P78536); test: Inhibition of TACE (unknown origin) using MCA-PLAQAV-Dpa-RSSSR-NH2 substrate assessed as residual activity at 10 uM incubated for 15 mins prior to substrate addition measured for 2 hrs
Outline: (§1)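 Protease panel screen: enzyme and inhibitor preincubated 15 min in reaction buffer, then substrate added; reaction followed for 2 h and the initial linear part of the progress curve used for activity. Enzyme, substrate, buffer and detection details are given only in a supporting table.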

[2] = molecular target: Caspase-10 (Homo sapiens) (UniProt Q92851); test: Inhibition of Caspase 10 (unknown origin) using Ac-LEHD-AMC substrate assessed as residual activity at 10 uM incubated for 15 mins prior to substrate addition measured for 2 hrs
Outline: (§2)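 Protease panel screen: enzyme and test inhibitor preincubated 15 min in the enzyme's reaction buffer, then substrate added. Reaction followed for 2 h, and activity was taken from the initial linear portion of the progress-curve slope. Enzyme, substrate, buffer and detection conditions for each target are given only in the paper's supporting table.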

[3] = molecular target: Macrophage metalloelastase (Homo sapiens) (UniProt P39900); test: Inhibition of MMP12 (unknown origin) using (5-FAM/QXLTM) FRET peptide substrate assessed as residual activity at 10 uM incubated for 15 mins prior to substrate addition measured for 2 hrs; outline: as §2
[4] = molecular target: Coagulation factor VII (Homo sapiens) (UniProt P08709); test: Inhibition of Factor-7a (unknown origin) using Z-VVR-AMC substrate assessed as residual activity at 10 uM incubated for 15 mins prior to substrate addition measured for 2 hrs; outline: as §2
Cathepsin G = Cathepsin G (Homo sapiens, UniProt P08311); test: Inhibition of Cathepsin G (unknown origin) using Suc-AAPF-AMC substrate incubated for 15 mins prior to substrate addition measured for 2 hrs; outline: as §2
[5] = molecular target: Cathepsin S (Homo sapiens) (UniProt P25774); test: Inhibition of Cathepsin S (unknown origin) using Z-FR-AMC substrate assessed as residual activity at 10 uM incubated for 15 mins prior to substrate addition measured for 2 hrs; outline: as §2
[6] = molecular target: Stromelysin-3 (Homo sapiens) (UniProt P24347); test: Inhibition of MMP11 (unknown origin) using (5-FAM/QXLTM) FRET peptide substrate assessed as residual activity at 10 uM incubated for 15 mins prior to substrate addition measured for 2 hrs; outline: as §2
[7] = molecular target: Plasminogen (Homo sapiens) (UniProt P00747); test: Inhibition of Plasmin (unknown origin) using H-D-CHA -Ala-Arg-AMC.2AcOH substrate assessed as residual activity at 10 uM incubated for 15 mins prior to substrate addition measured for 2 hrs; outline: as §1
[8] = molecular target: Stromelysin-2 (Homo sapiens) (UniProt P09238); test: Inhibition of MMP10 (unknown origin) using (5-FAM/QXLTM) FRET peptide substrate assessed as residual activity at 10 uM incubated for 15 mins prior to substrate addition measured for 2 hrs; outline: as §2
[9] = molecular target: Matrilysin (Homo sapiens) (UniProt P09237); test: Inhibition of MMP7 (unknown origin) using (5-FAM/QXLTM) FRET peptide substrate assessed as residual activity at 10 uM incubated for 15 mins prior to substrate addition measured for 2 hrs; outline: as §1
[10] = molecular target: T1, Neutrophil elastase (Homo sapiens) (UniProt P08246); conditions: 10 uM
T1 sequence (whole entry): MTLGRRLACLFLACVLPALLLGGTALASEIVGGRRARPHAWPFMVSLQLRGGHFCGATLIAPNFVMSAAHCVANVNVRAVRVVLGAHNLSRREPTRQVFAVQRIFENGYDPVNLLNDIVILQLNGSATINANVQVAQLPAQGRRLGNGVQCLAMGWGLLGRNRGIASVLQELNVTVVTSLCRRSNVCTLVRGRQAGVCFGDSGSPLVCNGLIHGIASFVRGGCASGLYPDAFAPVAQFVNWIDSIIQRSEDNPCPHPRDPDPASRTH

[11] = molecular target: Neutrophil collagenase (Homo sapiens) (UniProt P22894); test: Inhibition of MMP8 (unknown origin) using (5-FAM/QXLTM) FRET peptide substrate assessed as residual activity at 10 uM incubated for 15 mins prior to substrate addition measured for 2 hrs; outline: as §1
Kallikrein-5 = Kallikrein-5 (Homo sapiens, UniProt Q9Y337); test: Inhibition of Kallikrein-5 (unknown origin) using Z-VVR-AMC substrate incubated for 15 mins prior to substrate addition measured for 2 hrs; outline: as §2
Homo sapiens [12] = organism: Homo sapiens; test: Inhibition of Thrombin alpha (unknown origin) using H-D-CHA -Ala-Arg-AMC.2AcOH substrate assessed as residual activity at 10 uM incubated for 15 mins prior to substrate addition measured for 2 hrs; outline: as §1
[13] = Inhibition of porcine pancreatic elastase using Suc-AAA-pNa substrate incubated for 15 mins prior to substrate addition measured for 2 hrs; design: species or system Sus scrofa
Outline: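 Elastase preincubated with test compound (DMSO) in Tris-HCl pH 8.0 for 15 min at room temperature; N-succinyl-Ala-Ala-Ala-p-nitroanilide then added (2 mM stock in Tris-HCl pH 8.0). Absorbance at 405 nm recorded every 30 s; activity as initial slope, percent of uninhibited reaction.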

Kallikrein-12 = Kallikrein-12 (Homo sapiens, UniProt Q9UKR0); test: Inhibition of Kallikrein-12 (unknown origin) using VPR-AMC substrate incubated for 15 mins prior to substrate addition measured for 2 hrs; outline: as §2
Papain (Carica papaya) = Papain (Carica papaya) (UniProt P00784); test: Inhibition of papaya Papain using Z-FR-AMC substrate assessed as residual activity at 10 uM incubated for 15 mins prior to substrate addition measured for 2 hrs; outline: as §1
[14] = molecular target: Collagenase 3 (Homo sapiens) (UniProt P45452); test: Inhibition of MMP13 (unknown origin) using (5-FAM/QXLTM) FRET peptide substrate assessed as residual activity at 10 uM incubated for 15 mins prior to substrate addition measured for 2 hrs; outline: as §2
[15] = molecular target: Stromelysin-1 (Homo sapiens) (UniProt P08254); test: Inhibition of MMP3 (unknown origin) using (5-FAM/QXLTM) FRET peptide substrate assessed as residual activity at 10 uM incubated for 15 mins prior to substrate addition measured for 2 hrs; outline: as §2
[16] = molecular target: Matrix metalloproteinase-14 (Homo sapiens) (UniProt P50281); test: Inhibition of MMP14 (unknown origin) using (5-FAM/QXLTM) FRET peptide substrate assessed as residual activity at 10 uM incubated for 15 mins prior to substrate addition measured for 2 hrs; outline: as §2
Homo sapiens [17] = organism: Homo sapiens; test: Inhibition of human pancreatic chymotrypsin assessed as proteolysis using N-succinyl-Ala-Ala-Pro-Phe-p-nitroanilide substrate incubated at 10 uM for 30 mins prior to substrate addition; design: scale not given: the % may be the effect or the level left
Outline: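 Pancreatic chymotrypsin, bovine at 100 μg/mL or human at 50 μg/mL; reaction buffer, enzyme and inhibitor (DMSO) incubated 30 min at room temperature, then substrate added (bovine: N-succinyl-Gly-Gly-Phe-pNA; human: N-succinyl-Ala-Ala-Pro-Phe-pNA). Absorbance read at 405 nm; activity from reaction slope relative to solvent control.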

[18] = molecular target: Kallikrein-13 (Homo sapiens) (UniProt Q9UKR3); test: Inhibition of Kallikrein-13 (unknown origin) using VPR-AMC substrate assessed as residual activity at 10 uM incubated for 15 mins prior to substrate addition measured for 2 hrs; outline: as §2
Sequence of Kallikrein-13 (Homo sapiens) (Q9UKR3 whole entry): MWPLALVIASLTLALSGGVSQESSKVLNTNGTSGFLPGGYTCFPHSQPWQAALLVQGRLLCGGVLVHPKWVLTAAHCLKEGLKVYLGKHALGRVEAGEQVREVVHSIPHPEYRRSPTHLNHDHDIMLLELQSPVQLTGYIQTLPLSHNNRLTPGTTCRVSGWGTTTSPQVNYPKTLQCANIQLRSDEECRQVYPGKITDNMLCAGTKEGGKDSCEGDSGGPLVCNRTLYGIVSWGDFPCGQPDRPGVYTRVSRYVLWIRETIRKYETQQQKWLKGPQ

Sequence of Kallikrein-5 (Q9Y337 whole entry): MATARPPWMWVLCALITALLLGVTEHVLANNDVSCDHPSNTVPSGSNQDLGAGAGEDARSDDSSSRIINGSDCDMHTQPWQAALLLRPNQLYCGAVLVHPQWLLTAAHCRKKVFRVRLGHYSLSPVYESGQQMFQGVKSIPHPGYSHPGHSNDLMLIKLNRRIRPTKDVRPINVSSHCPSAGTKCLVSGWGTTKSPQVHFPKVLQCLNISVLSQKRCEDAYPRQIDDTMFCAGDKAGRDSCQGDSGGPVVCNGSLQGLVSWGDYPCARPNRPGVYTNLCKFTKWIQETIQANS
Sequence of Stromelysin-2 (Homo sapiens) (P09238 99-476 limits assumed): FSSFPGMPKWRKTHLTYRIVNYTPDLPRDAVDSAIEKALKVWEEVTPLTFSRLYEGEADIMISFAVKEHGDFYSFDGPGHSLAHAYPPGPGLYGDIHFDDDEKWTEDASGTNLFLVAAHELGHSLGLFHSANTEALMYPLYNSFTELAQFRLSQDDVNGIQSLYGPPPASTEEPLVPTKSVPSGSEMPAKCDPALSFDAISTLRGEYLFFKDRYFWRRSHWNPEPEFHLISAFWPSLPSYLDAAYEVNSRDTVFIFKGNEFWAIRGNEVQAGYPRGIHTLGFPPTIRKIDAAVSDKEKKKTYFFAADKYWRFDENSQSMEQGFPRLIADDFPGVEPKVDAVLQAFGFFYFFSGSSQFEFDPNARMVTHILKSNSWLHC
Sequence of Macrophage metalloelastase (Homo sapiens) (P39900 106-470 limits assumed): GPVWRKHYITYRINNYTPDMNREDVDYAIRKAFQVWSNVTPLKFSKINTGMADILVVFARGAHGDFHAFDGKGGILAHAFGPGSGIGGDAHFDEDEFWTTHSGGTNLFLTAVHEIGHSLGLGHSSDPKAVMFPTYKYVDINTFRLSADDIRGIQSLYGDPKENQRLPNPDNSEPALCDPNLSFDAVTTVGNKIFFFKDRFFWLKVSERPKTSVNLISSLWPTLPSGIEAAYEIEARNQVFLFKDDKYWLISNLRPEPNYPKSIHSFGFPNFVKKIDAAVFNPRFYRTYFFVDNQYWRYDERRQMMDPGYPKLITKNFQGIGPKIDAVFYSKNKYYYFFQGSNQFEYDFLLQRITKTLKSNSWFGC
Sequence of Coagulation factor VII (Homo sapiens) (P08709 61-212 limits assumed): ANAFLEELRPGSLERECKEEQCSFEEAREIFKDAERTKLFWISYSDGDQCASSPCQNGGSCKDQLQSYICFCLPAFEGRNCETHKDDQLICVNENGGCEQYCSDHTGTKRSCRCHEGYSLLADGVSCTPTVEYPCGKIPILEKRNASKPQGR
Sequence of Coagulation factor VII (Homo sapiens) (P08709 213-466 limits assumed): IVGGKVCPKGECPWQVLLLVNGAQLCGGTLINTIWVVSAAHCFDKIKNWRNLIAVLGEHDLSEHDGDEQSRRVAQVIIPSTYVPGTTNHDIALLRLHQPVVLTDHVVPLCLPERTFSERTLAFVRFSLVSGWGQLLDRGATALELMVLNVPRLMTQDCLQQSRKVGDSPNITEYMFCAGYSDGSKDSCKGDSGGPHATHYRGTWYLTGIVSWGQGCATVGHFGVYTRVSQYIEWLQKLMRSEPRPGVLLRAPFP
Sequence of Matrilysin (Homo sapiens) (P09237 whole entry): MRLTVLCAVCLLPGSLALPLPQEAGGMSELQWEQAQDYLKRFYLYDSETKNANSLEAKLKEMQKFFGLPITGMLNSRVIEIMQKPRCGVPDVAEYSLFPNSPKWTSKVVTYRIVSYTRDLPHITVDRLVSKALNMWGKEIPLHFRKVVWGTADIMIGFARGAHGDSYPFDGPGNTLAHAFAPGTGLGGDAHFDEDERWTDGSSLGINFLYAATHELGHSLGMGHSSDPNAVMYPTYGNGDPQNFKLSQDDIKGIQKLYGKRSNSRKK
Sequence of Stromelysin-3 (Homo sapiens) (P24347 whole entry): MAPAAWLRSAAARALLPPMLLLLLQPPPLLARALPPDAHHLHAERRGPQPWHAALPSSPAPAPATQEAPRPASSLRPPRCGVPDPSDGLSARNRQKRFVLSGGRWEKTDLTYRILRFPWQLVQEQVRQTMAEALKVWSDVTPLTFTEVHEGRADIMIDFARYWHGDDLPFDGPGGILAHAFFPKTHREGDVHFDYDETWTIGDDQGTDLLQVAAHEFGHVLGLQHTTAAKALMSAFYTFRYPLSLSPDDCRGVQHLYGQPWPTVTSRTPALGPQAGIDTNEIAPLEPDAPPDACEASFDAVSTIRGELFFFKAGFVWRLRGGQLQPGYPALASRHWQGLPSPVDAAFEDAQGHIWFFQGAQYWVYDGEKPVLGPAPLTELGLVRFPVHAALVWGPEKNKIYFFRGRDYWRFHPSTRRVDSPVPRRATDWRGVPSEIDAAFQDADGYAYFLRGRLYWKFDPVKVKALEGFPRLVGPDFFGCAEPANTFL
Sequence of Cathepsin S (Homo sapiens) (P25774 115-331 limits assumed): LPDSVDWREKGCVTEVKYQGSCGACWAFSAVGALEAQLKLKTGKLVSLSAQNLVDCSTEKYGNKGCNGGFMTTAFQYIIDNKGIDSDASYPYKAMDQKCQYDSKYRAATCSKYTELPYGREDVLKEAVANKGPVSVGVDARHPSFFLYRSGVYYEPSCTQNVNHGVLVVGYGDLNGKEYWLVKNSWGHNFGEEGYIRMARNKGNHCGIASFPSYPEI
Sequence of Plasminogen (Homo sapiens) (P00747 97-580 limits assumed): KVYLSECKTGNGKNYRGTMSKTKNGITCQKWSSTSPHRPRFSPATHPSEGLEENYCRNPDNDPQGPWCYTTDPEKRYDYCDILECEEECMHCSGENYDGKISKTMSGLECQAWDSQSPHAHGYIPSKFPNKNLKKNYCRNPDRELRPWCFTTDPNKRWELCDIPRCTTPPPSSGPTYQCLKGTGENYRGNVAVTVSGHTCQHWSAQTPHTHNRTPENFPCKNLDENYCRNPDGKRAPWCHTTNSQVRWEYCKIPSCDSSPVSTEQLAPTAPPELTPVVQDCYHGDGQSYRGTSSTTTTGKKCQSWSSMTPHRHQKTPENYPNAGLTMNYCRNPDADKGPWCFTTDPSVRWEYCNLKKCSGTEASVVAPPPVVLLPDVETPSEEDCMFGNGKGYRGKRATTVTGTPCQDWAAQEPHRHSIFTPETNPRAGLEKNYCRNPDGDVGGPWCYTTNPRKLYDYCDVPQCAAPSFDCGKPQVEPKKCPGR
Sequence of Plasminogen (Homo sapiens) (P00747 581-810 limits assumed): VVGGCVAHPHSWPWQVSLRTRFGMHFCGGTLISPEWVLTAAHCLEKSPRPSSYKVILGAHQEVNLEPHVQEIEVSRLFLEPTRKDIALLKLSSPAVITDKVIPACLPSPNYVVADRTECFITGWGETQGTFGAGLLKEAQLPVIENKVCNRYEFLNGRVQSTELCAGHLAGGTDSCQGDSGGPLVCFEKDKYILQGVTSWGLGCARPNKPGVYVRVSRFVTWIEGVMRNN
Sequence of Disintegrin and metalloproteinase domain-containing protein 17 (Homo sapiens) (P78536 whole entry, the tested form may be a part): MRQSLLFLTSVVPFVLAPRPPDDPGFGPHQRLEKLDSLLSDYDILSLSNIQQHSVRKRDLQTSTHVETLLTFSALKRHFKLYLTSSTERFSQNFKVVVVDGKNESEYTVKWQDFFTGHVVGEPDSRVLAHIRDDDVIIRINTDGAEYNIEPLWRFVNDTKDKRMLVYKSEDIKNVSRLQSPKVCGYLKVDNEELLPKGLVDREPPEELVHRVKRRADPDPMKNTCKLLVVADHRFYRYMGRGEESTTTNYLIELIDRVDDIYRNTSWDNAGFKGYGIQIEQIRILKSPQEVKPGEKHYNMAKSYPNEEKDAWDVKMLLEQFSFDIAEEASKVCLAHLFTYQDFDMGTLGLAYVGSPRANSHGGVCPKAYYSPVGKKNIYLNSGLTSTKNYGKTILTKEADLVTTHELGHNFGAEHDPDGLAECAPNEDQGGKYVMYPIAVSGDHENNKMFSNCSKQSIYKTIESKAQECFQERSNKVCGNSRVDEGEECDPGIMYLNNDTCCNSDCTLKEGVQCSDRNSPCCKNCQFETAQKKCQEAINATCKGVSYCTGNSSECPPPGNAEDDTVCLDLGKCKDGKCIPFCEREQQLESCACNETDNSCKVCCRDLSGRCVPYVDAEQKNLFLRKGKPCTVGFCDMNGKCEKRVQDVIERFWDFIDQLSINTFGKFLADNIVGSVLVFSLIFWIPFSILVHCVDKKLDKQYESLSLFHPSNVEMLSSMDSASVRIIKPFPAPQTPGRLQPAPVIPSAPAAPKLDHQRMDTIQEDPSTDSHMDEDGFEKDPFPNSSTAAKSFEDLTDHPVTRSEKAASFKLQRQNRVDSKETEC
Sequence of Caspase-10 (Homo sapiens) (Q92851 220-415 limits assumed): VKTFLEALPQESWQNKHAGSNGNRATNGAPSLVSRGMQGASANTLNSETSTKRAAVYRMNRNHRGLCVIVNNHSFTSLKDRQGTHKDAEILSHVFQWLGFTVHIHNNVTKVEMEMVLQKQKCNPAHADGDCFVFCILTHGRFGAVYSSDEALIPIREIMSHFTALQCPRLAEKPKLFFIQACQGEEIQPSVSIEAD
Sequence of Caspase-10 (Homo sapiens) (Q92851 416-521 limits assumed): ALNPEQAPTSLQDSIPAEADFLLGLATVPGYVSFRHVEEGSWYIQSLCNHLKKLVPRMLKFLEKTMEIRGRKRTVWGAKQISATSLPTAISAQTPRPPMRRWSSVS
Sequence of Cathepsin G (P08311 whole entry): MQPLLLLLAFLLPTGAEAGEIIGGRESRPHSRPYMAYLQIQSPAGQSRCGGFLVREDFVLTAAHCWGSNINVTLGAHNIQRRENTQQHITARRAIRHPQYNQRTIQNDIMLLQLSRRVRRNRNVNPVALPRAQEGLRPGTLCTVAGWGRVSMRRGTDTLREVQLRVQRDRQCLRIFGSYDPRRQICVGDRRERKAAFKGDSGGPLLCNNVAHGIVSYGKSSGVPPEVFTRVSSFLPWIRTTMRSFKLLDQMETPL

**Q.** For `C/C=C1\NC(=O)[C@@H](NC(=O)[C@@H](NC(=O)[C@@H](COS(=O)(=O)[O-])OC)C(C)C)[C@@H](C)OC(=O)[C@H]([C@H](C)CC)NC(=O)[C@H](Cc2ccccc2)N(C)C(=O)[C@H](Cc2ccccc2)N2C(=O)[C@H](CC[C@H]2O)NC1=O.[Na+]` [Symplostatin 5], which Activity [1] is on record?
**A.** 100%

**Q.** What about the Activity [2] of the same molecule?
**A.** 100%

**Q.** What about the Activity [3] of the same molecule?
**A.** 100%

**Q.** What about the Activity [4] of the same molecule?
**A.** 100%

**Q.** And the IC50 (Cathepsin G)?
**A.** < 10 µM

**Q.** What about the Activity [5] of the same molecule?
**A.** 100%

**Q.** And the Activity [6]?
**A.** 100%

**Q.** What about the Activity [7] of the same molecule?
**A.** 100%

**Q.** And the Activity [8]?
**A.** 100%

**Q.** And the Activity [9]?
**A.** 100%

**Q.** What about the inhibition [10] of the same molecule?
**A.** Active

**Q.** What about the Activity [11] of the same molecule?
**A.** 100%

**Q.** And the IC50 (Kallikrein-5)?
**A.** < 10 µM

**Q.** What about the Activity (Homo sapiens [12]) of the same molecule?
**A.** 100%

**Q.** And the pIC50 [13]?
**A.** > 5

**Q.** And the IC50 (Kallikrein-12)?
**A.** < 10 µM

**Q.** What about the Activity (Papain (Carica papaya)) of the same molecule?
**A.** 100%

**Q.** What about the Activity [14] of the same molecule?
**A.** 100%

**Q.** What about the Activity [15] of the same molecule?
**A.** 100%

**Q.** What about the Activity [16] of the same molecule?
**A.** 100%

**Q.** And the Activity (Homo sapiens [17])?
**A.** 53.4%

**Q.** And the Activity [18]?
**A.** 100%
